For nine molecules, IC50, logP and Activity results are on record in ChEMBL document CHEMBL1137467, “Synthesis and structure-activity relationships of novel 1-arylmethyl-3-aryl-1H-pyrazole-5-carbohydrazide derivatives as potential agents against A549 lung cancer cells” (Bioorg Med Chem, 2007).

In data set [1] the test system is A549. The experiment in a line: Growth inhibition of human A549 cells after 24 hrs. It is filed as functional, cell-based. Conditions: A549, 48 h, in the assay text read “after 48 hrs” for “after 24 hrs”. In short, it runs like this:
(§1)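 Compounds dissolved in DMSO, final DMSO below 0.1% (v/v) in culture medium. Cells seeded in 96-well plates and treated at 10–80 μM for 24 or 48 h. Viability by MTT assay with absorbance read at 570 nm. Controls were untreated medium and 0.1% DMSO vehicle.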

Data set [2] deals with A549. Nature of the data set: Growth inhibition of human A549 cells after 48 hrs. Type of data set: functional, cell-based. The conditions noted are these: A549, 24 h, in the assay text read “after 24 hrs” for “after 48 hrs”.
Data set [3] in a line: Lipophilicity, log P of the compound. It is filed as physicochemical. The conditions noted are these: octanol/water.
For data set [4], the system named is A549. The experiment in a line: Induction of apoptosis in A549 cells assessed as LDH release at 40 uM after 48 hrs. Type of data set: functional, cell-based. The conditions noted are these: Homo sapiens. In short, it runs like this:
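Culture medium collected after 48 h treatment at 40 μM and assayed for LDH release, compared against an untreated control group; n = 3.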
For orientation: LDH leaks from cells whose membrane has failed.

In data set [5] the test system is A549. Nature of the data set: Reduction of cell viability of human A549 cells at 80 uM after 48 hrs by MTT assay. It is filed as functional. In short, it runs like this: as §1
The test system of data set [6] is A549. The experiment in a line: Reduction of cell viability of human A549 cells at 40 uM after 48 hrs by MTT assay. Type of data set: functional. In short, it runs like this: as §1
Data set [7] concerns A549. Nature of the data set: Effect on nuclear fragmentation in human A549 cells at 40 uM after 48 hrs by AO staining method. Type of data set: functional, cell-based. In short, it runs like this: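 Cells cultured 48 h in fresh medium with 0 or 40 μM compound, then stained with 5 μg/ml acridine orange at room temperature. Chromatin condensation and DNA fragmentation imaged by laser scanning confocal/fluorescence microscopy. Images representative of three independent experiments.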

The subject of data set [8] is A549. Nature of the data set: Reduction of cell viability of human A549 cells at 40 uM after 24 hrs by MTT assay. It is filed as functional. In short, it runs like this: as §1
A general note: Tetrazolium assays rely on reduction of a dye to a coloured formazan, in cell work by metabolically active cells.

For data set [9], the system named is A549. Nature of the data set: Effect on cell morphology in human A549 cells assessed as cell shrinkage at 40 uM after 48 hrs. Type of data set: functional, cell-based. In short, it runs like this: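 Cells exposed to 40 μM compound for 24 h and 48 h, then inspected under a phase contrast microscope for shrinkage. Untreated cells served as control.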

Structures are written as SMILES. pIC50: −log10 of the molar value. Active and inactive are the calls of the source. The calls are words filed in the database; no cut-off is given here.

By pIC50 is commonly meant the negative decadic logarithm of the IC50, by convention in mol/L. Lower therefore signals a high IC50. A word on the logP: it is a log measure of how a compound divides between an organic and an aqueous phase.

For `NNC(=O)c1cc(-c2ccc(Cl)cc2)nn1Cc1ccccc1`, the pIC50 in the data set on A549 [1] is 4.41; with A549 [2], 3.63. This molecule also showed a logP in data set [3] of 3.24.
The corresponding values for `NNC(=O)c1cc(-c2ccccc2)nn1Cc1ccc(Cl)nc1` are 4.17, 3.65 and 2.52.
Regarding `CC(C)(C)c1ccc(Cn2nc(-c3ccc(Cl)cc3)cc2C(=O)NN)cc1`, the results for the pIC50 with A549 [1] and in the data set on A549 [2] were 4.73 and 4.17, respectively. For the same molecule, the outcome with A549 [4] and in the data set on A549 [7] was Active. In data set [3], this molecule had a lipophilicity (logP) of 4.94. In addition, the Activity in the data set with A549 [5] turned out to be 13%; in the data set with A549 [6], 26%; in the data set on A549 [8] it was 52%.
As for `NNC(=O)c1cc(-c2ccc(Cl)cc2)nn1Cc1ccc(Cl)nc1`, the figures for the pIC50 with A549 [1] and in the data set with A549 [2] were 4.52 and 3.92, respectively. Further, the logP in data set [3] was found to be 3.12.
For `COc1ccc(-c2cc(C(=O)NN)n(Cc3ccccc3)n2)cc1`, in the data set with A549 [2], the pIC50 is 3.26. The molecule further gave a logP in data set [3] of 2.87.
Regarding `CC(C)(C)c1ccc(Cn2nc(-c3ccccc3)cc2C(=O)NN)cc1`, the results for the pIC50 with A549 [1] and in the data set with A549 [2] were 4.58 and 4.18, respectively. The result in the data set on A549 [4], in the data set on A549 [7] and with A549 [9] was Active. Moreover, the logP in data set [3] was 4.49. The Activity in the data set with A549 [5] came to 15%; with A549 [6] it was 26%; with A549 [8], 52%.
With `COc1ccc(-c2cc(C(=O)NN)n(Cc3ccc(Cl)nc3)n2)cc1`, in the data set on A549 [2], the pIC50 is 3.62. Further, the logP in data set [3] amounted to 2.76.
In the data set on A549 [2], `NNC(=O)c1cc(-c2ccccc2)nn1Cc1ccccc1` showed a pIC50 of 3.36. Besides, the logP in data set [3] was 2.73.
`COc1ccc(-c2cc(C(=O)NN)n(Cc3ccc(C(C)(C)C)cc3)n2)cc1`: the pIC50 is 4.62 with A549 [1] and 4.30 in the data set with A549 [2]. Moreover, the outcome with A549 [4] and with A549 [7] was Active. Besides, the logP in [3] was 4.6. Also, the Activity in the data set with A549 [5] is 6%; in the data set on A549 [6], 26%; with A549 [8] it was 52%.
